Measured values from ChEMBL document CHEMBL1125138, “1,3-Dialkyl-3-acyltriazenes, a novel class of antineoplastic alkylating agents” (J Med Chem, 1990).

Assays:
A498 = experiment: Evaluated for the inhibitory concentration required to cause growth inhibition of A498Rem- renal cell line using the MTT Cytotoxicity Assay; assay type: functional, cell-based; details: Homo sapiens
Method in brief: (§1)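 MTT microculture tetrazolium growth assay on human cell lines and normal fibroblasts. Cells seeded at 1000 cells/well, with compound added 24 h after plating. Cultures then incubated a further 6 days at 37 °C before MTT read-out of growth versus untreated cells.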

L1210 [1] = experiment: Evaluated for the antineoplastic activity against L1210 leukemia tumor […] after administering intra peritoneally at a dose of 30 mg/kg; assay type: functional, Mus musculus
Method in brief: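 Mice bearing L1210 leukemia dosed intraperitoneally once daily for 5 successive days (five injections). Activity reported as % T/C at each dose. Performed under the NCI Developmental Therapeutics Program.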

A673 = experiment: Evaluated for the inhibitory concentration required to cause growth inhibition of A673Mer+ sarcoma cell line using the MTT Cytotoxicity Assay; assay type: functional, cell-based; details: Homo sapiens; method in brief: as §1
CCD 19Lu = experiment: Evaluated for the inhibitory concentration required to cause growth inhibition of CCD-19Lu fibroblasts cell line using the MTT Cytotoxicity Assay; assay type: functional, cell-based; details: Homo sapiens; method in brief: as §1
[2] = Evaluated for the antineoplastic activity against amelanotic melanoma tumor xenograft in nude mice after injecting intraperitoneally at a dose of 120 mg/kg; assay type: functional, Mus musculus; details: route intraperitoneal
SK-MEL-5 = experiment: Evaluated for the inhibitory concentration required to cause growth inhibition of SK-MEL-5 melanoma cell line using the MTT Cytotoxicity Assay; assay type: functional, cell-based; details: Homo sapiens; method in brief: as §1
L1210 [3] = experiment: Evaluated for the antineoplastic activity against L1210 leukemia tumor […] after administering intra peritoneally at a dose of 15 mg/kg; assay type: functional, Mus musculus
A 172 = experiment: Evaluated for the inhibitory concentration required to cause growth inhibition of A172Mer- cell line of central nervous system (CNS) using the MTT Cytotoxicity Assay; assay type: functional, cell-based; details: Homo sapiens; method in brief: as §1
[4] = Evaluated for the antineoplastic activity against M5 sarcoma tumor xenograft in nude mice after administering Intra peritoneally at 4-day interval at a dose of 15 mg/kg; assay type: functional, Mus musculus
Method in brief: (§2)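 M5 sarcoma-bearing mice given four intraperitoneal injections at 4-day intervals. Activity reported as % T/C per dose. Performed under the NCI Developmental Therapeutics Program.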

A549 = experiment: Evaluated for the inhibitory concentration required to cause growth inhibition of A549Rem- cell line of lung using the MTT Cytotoxicity Assay; assay type: functional, cell-based; details: Homo sapiens; method in brief: as §1
[5] = Evaluated for the antineoplastic activity against M5 sarcoma tumor xenograft in nude mice after administering Intra peritoneally at 4-day interval at a dose of 30 mg/kg; assay type: functional, Mus musculus; method in brief: as §2
NCI-H322M = experiment: Evaluated for the inhibitory concentration required to cause growth inhibition of H322M cell line of lung using the Microculture Tetrazolium (MTT) Cytotoxicity Assay; assay type: functional, cell-based; details: Homo sapiens; method in brief: as §1
DOD-1 = experiment: Evaluated for the inhibitory concentration required to cause growth inhibition of DOD-1 breast cell line using the MTT Cytotoxicity Assay; assay type: functional, cell-based; details: Homo sapiens; method in brief: as §1
[6] = Evaluated for the antineoplastic activity against amelanotic melanoma tumor xenograft in nude mice after injecting intraperitoneally at a dose of 30 mg/kg; assay type: functional, Mus musculus; details: route intraperitoneal
TE-671 = experiment: Evaluated for the inhibitory concentration required to cause growth inhibition of TE-671 cell line of central nervous system (CNS)using the MTT Cytotoxicity Assay; assay type: functional, cell-based; details: Homo sapiens; method in brief: as §1
HOS-TE85 = experiment: Evaluated for the inhibitory concentration required to cause growth inhibition of TE85Mer+ sarcoma cell line using the MTT Cytotoxicity Assay; assay type: functional, cell-based; details: Homo sapiens; method in brief: as §1
[7] = tested on: MAR BEL fibroblasts cell line; experiment: Evaluated for the inhibitory concentration required to cause growth inhibition of MAR BEL fibroblasts cell line using the MTT Cytotoxicity Assay; assay type: functional, cell-based; details: Homo sapiens; method in brief: as §1
[8] = Evaluated for the antineoplastic activity against amelanotic melanoma tumor xenograft in nude mice after injecting intraperitoneally at a dose of 60 mg/kg; assay type: functional, Mus musculus; details: route intraperitoneal
U-251 = experiment: Evaluated for the inhibitory concentration required to cause growth inhibition of U251 cell line of central nervous system (CNS) using the MTT Cytotoxicity Assay; assay type: functional, cell-based; details: Homo sapiens
Method in brief: (§3)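 MTT cell-growth assay in human cell lines: cells harvested and seeded at 1000 cells/well in 96-well plates. Compound added after 24 h, then cultures incubated a further 6 days at 37 °C. Growth measured with and without agent.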

A704 = experiment: Evaluated for the inhibitory concentration required to cause growth inhibition of A704Rem- renal cell line using the MTT Cytotoxicity Assay; assay type: functional, cell-based; details: Homo sapiens; method in brief: as §1
NCI-H522 (Homo sapiens) = experiment: Evaluated for the inhibitory concentration required to cause growth inhibition of H522 cell line of lung using the Microculture Tetrazolium (MTT) Cytotoxicity Assay
NCI-H125 = experiment: Evaluated for the inhibitory concentration required to cause growth inhibition of H125 cell line of lung using the Microculture Tetrazolium (MTT) Cytotoxicity Assay; assay type: functional, cell-based; details: Homo sapiens; method in brief: as §1
OVCAR-3 = experiment: Evaluated for the inhibitory concentration required to cause growth inhibition of OVCAR-3 ovarian cell line using the MTT Cytotoxicity Assay; assay type: functional, cell-based; details: Homo sapiens; method in brief: as §1
OVCAR-4 = experiment: Evaluated for the inhibitory concentration required to cause growth inhibition of OVCAR-4 ovarian cell line using the MTT Cytotoxicity Assay; assay type: functional, cell-based; details: Homo sapiens; method in brief: as §1
NCI-H358 = experiment: Evaluated for the inhibitory concentration required to cause growth inhibition of H358M cell line of lung using the Microculture Tetrazolium (MTT) Cytotoxicity Assay; assay type: functional, cell-based; details: Homo sapiens; method in brief: as §1
NCI-H23 = experiment: Evaluated for the inhibitory concentration required to cause growth inhibition of H23 cell line of lung using the Microculture Tetrazolium (MTT) Cytotoxicity Assay; assay type: functional, cell-based; details: Homo sapiens; method in brief: as §1
Malme-3M = experiment: Evaluated for the inhibitory concentration required to cause growth inhibition of MALME-3M melanoma cell line using the MTT Cytotoxicity Assay; assay type: functional, cell-based; details: Homo sapiens; method in brief: as §1
[9] = Evaluated for the antineoplastic activity against M5 sarcoma tumor xenograft in nude mice after administering Intra peritoneally at 4-day interval at a dose of 7.5 mg/kg; assay type: functional, Mus musculus; method in brief: as §2
NCI-H460 = experiment: Evaluated for the inhibitory concentration required to cause growth inhibition of H460 cell line of lung using the Microculture Tetrazolium (MTT) Cytotoxicity Assay; assay type: functional, cell-based; details: Homo sapiens; method in brief: as §1
[10] = Evaluated for the antineoplastic activity against M5 sarcoma tumor xenograft in nude mice after administering Intra peritoneally at 4-day interval at a dose of 60 mg/kg; assay type: functional, Mus musculus; method in brief: as §2
LOX IMVI = experiment: Evaluated for the inhibitory concentration required to cause growth inhibition of LOX melanoma cell line using the MTT Cytotoxicity Assay; assay type: functional, cell-based; details: Homo sapiens; method in brief: as §1
MCF7 = experiment: Evaluated for the inhibitory concentration required to cause growth inhibition of MCF-7 breast cell line using the MTT Cytotoxicity Assay; assay type: functional, cell-based; details: Homo sapiens; method in brief: as §1
RPMI-7951 = experiment: Evaluated for the inhibitory concentration required to cause growth inhibition of RPMI7951 melanoma cell line using the MTT Cytotoxicity Assay; assay type: functional, cell-based; details: Homo sapiens; method in brief: as §1
A-427 = experiment: Evaluated for the inhibitory concentration required to cause growth inhibition of A427Mer- cell line of lung using the MTT Cytotoxicity Assay; assay type: functional, cell-based; details: Homo sapiens; method in brief: as §1
WiDr = experiment: Evaluated for the inhibitory concentration required to cause growth inhibition of WiDR colon cell line using the MTT Cytotoxicity Assay; assay type: functional, cell-based; details: Homo sapiens; method in brief: as §3
NCI/ADR-RES = experiment: Evaluated for the inhibitory concentration required to cause growth inhibition of MCF-7ADR breast cell line using the MTT Cytotoxicity Assay; assay type: functional, cell-based; details: Homo sapiens; method in brief: as §1

CCOC(=O)N(C)/N=N\C
IC50 (A498): 35 µM | T/C (L1210 [1]): 142% | IC50 (A673): 75 µM | IC50 (CCD 19Lu): 62 µM | T/C [2]: 191% | IC50 (SK-MEL-5): 20 µM | T/C (L1210 [3]): 133% | IC50 (A 172): 20 µM | T/C [4]: 140% | IC50 (A549): 45 µM | T/C [5]: 158% | IC50 (NCI-H322M): 42 µM | IC50 (DOD-1): 44 µM | T/C [6]: 132% | IC50 (TE-671): 48 µM | IC50 (HOS-TE85): 37 µM | IC50 [7]: 75 µM | T/C [8]: 147% | IC50 (U-251): 28 µM | IC50 (A704): 55 µM | IC50 (NCI-H522 (Homo sapiens)): 18 µM | IC50 (NCI-H125): 44 µM | IC50 (OVCAR-3): 60 µM | IC50 (OVCAR-4): 40 µM | IC50 (NCI-H358): 80 µM | IC50 (NCI-H23): 20 µM | IC50 (Malme-3M): 22 µM | T/C [9]: 131% | IC50 (NCI-H460): 65 µM | T/C [10]: 168% | IC50 (LOX IMVI): 22 µM | IC50 (MCF7): 27 µM | IC50 (RPMI-7951): 35 µM | IC50 (A-427): 7 µM | IC50 (WiDr): 45 µM | IC50 (NCI/ADR-RES): 34 µM
